Reference: ChEMBL document CHEMBL4715690 (Bioorg Med Chem, 2016)
pIC50: −log10 of the molar value. Activity calls are given as the source filed them. The calls are words filed in the database; no cut-off is given here.

Key:
MCF7 = assay: Antiproliferative activity against human MCF7 cells expressing c-MET assessed as reduction in cell viability incubated for 72 hrs by MTT assay; type: functional, cell-based; settings: MCF7, 72 h
Method in brief: (§1)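 Cells plated at 1×10⁴/well (6 wells/group) in RPMI-1640 with 10% FBS and left to adhere overnight. They were then switched to serum-free RPMI-1640 with 40 ng/mL HGF as mitogen plus at least four compound concentrations, or DMSO vehicle (final ≤0.1%), for 72 h, refed every other day. MTT (1 mg/mL) was added for 4 h, formazan dissolved in DMSO, and A570 read. Cell number came from a standard curve, survival was expressed versus DMSO, and IC50 was fitted by nonlinear regression.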

[1] = Antiproliferative activity against human MCF7-DOX cells expressing c-MET assessed as reduction in cell viability incubated for 72 hrs by MTT assay; type: functional, cell-based
Method in brief: (§2)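 MTT proliferation. Cells in exponential growth were seeded at 1×10⁴/well (6 wells/group) in RPMI-1640 with 10% FBS and left to adhere overnight. They were then switched to serum-free RPMI-1640 with 40 ng/mL HGF as mitogen plus test doses (at least four concentrations) or DMSO vehicle (≤0.1% final), refreshed every other day. After 72 h, 1 mg/mL MTT was added for 4 h, DMSO solubilized, A570 read. Cell number came from a standard curve, and IC50 was fitted by nonlinear regression of log concentration versus % survival.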

BT-474 = assay: Antiproliferative activity against human BT-474 cells expressing c-MET assessed as reduction in cell viability incubated for 72 hrs by MTT assay; type: functional, cell-based; settings: BT-474, 72 h; method in brief: as §1
SK-BR-3 = assay: Antiproliferative activity against human SK-BR-3 cells expressing c-MET assessed as reduction in cell viability incubated for 72 hrs by MTT assay; type: functional, cell-based; settings: SK-BR-3, 72 h; method in brief: as §1
MDA-MB-231 [2] = assay: Antiproliferative activity against human MDA-MB-231 cells expressing c-MET assessed as reduction in cell viability incubated for 72 hrs by MTT assay; type: functional, cell-based; settings: MDA-MB-231, 72 h; method in brief: as §2
MDA-MB-468 = assay: Antiproliferative activity against human MDA-MB-468 cells expressing c-MET assessed as reduction in cell viability incubated for 72 hrs by MTT assay; type: functional, cell-based; settings: MDA-MB-468, 72 h; method in brief: as §1
[3] = biological target: T1, Hepatocyte growth factor receptor (Homo sapiens, UniProt P08581); assay: Inhibition of recombinant human His-tagged c-MET expressed in baculovirus expression system assessed as reduction in c-MET phosphorylation at 5 uM using Tyr6 as substrate incubated for 1 hr by Z'-lyte assay relative to control
T1 sequence (P08581 whole entry): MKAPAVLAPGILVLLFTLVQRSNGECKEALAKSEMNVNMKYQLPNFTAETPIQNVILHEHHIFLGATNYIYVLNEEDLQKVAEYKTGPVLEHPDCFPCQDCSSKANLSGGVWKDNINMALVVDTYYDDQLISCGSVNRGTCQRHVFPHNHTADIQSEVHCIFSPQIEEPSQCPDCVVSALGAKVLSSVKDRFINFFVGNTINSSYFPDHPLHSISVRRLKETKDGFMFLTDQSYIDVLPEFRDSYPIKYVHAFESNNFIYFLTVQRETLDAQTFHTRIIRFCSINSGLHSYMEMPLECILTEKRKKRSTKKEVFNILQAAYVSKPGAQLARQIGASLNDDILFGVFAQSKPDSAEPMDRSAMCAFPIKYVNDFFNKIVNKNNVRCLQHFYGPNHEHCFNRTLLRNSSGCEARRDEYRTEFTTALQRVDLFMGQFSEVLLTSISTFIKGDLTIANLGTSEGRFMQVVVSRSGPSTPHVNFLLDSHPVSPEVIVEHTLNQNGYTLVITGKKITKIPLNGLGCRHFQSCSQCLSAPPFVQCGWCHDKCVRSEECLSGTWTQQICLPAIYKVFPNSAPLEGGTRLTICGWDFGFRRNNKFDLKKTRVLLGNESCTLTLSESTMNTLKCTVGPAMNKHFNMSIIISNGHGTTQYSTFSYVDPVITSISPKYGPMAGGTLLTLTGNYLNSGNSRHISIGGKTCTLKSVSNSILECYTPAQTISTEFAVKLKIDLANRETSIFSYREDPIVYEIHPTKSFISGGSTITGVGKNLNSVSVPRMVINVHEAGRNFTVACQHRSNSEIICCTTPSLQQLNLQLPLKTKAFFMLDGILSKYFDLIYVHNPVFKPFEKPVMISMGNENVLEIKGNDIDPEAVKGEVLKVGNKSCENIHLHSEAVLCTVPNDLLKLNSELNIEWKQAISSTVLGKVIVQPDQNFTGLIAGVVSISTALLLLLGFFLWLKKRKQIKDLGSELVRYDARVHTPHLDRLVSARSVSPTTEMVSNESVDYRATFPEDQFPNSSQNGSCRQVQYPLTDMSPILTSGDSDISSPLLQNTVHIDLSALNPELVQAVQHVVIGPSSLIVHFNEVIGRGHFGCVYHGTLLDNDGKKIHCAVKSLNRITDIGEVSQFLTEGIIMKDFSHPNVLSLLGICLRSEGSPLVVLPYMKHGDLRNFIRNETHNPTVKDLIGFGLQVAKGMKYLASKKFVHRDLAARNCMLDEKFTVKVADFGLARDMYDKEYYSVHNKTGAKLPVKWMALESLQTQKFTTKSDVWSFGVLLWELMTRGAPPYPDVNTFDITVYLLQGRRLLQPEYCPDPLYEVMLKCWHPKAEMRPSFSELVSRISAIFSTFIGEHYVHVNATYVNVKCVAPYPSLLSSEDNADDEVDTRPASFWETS
Method in brief: (§3)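 Cell-free Z′-LYTE Tyr6 assay with recombinant human wild-type or M1250T mutant c-Met kinase at 2500 ng/mL, plus 200 μM ATP, 4 μM Tyr6 peptide and inhibitor. Reaction ran 1 h at room temperature, followed by protease development for 1 h. Readout was the 445/520 nm emission ratio. IC50 from nonlinear regression of log concentration vs % phosphorylation; n=3/dose.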

[4] = biological target: T1, Hepatocyte growth factor receptor; assay: Inhibition of recombinant human His-tagged c-MET expressed in baculovirus expression system assessed as reduction in c-MET phosphorylation at 10 uM using Tyr6 as substrate incubated for 1 hr by Z'-lyte assay relative to control; method in brief: as §3
MDA-MB-231 [5] = assay: Antiinvasive activity against human MDA-MB-231 cells assessed as reduction in HGF-mediate cell invasion at 15 uM incubated for 24 hrs by fluorescence based assay relative to control; type: functional; design: scale not given: the % may be the effect or the level left
Method in brief: (§4)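 Cells starved 16 h in serum-free RPMI-1640, then 25,000 cells placed in rehydrated basement-membrane inserts. The bottom wells held 5% serum medium with test compound or DMSO vehicle, and invasion was induced with 40 ng/mL HGF. After 24 h at 37 °C, invaded cells were stained with calcein AM and read at ex 485/em 520 nm. Cell number came from a standard curve; triplicates.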

MDA-MB-231 [6] = assay: Antiinvasive activity against human MDA-MB-231 cells assessed as reduction in HGF-mediate cell invasion at 30 uM incubated for 24 hrs by fluorescence based assay relative to control; type: functional; design: scale not given: the % may be the effect or the level left; method in brief: as §4
A549 = assay: Cytotoxicity against human A549 cells assessed as reduction in cell viability incubated for 72 hrs by MTT assay; type: functional, cell-based; settings: A549, 72 h
HL-60 = assay: Cytotoxicity against human HL-60 cells assessed as reduction in cell viability incubated for 72 hrs by MTT assay; type: functional, cell-based; settings: HL-60, 72 h
T47D = assay: Antiproliferative activity against human T47D cells assessed as reduction in cell viability incubated for 72 hrs by MTT assay; type: functional, cell-based
Method in brief: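 Cells plated at 1×10⁴/well in RPMI-1640 with 10% FBS and left to adhere overnight. They were then fed serum-free RPMI-1640 containing 40 ng/mL HGF and at least four compound concentrations, 6 wells/group, for 72 h, with medium renewed every other day. MTT 1 mg/mL for 4 h, formazan dissolved in DMSO, A570. Cell number came from a standard curve; IC50 from nonlinear regression of log concentration vs % survival relative to DMSO.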

[7] = Cytotoxicity against human MCF-10A cells assessed as cell viability at 5 uM incubated for 72 hrs by MTT assay; type: cell-based; settings: read-out: Activity
[8] = Cytotoxicity against human MCF-10A cells assessed as cell viability at 10 uM incubated for 72 hrs by MTT assay; type: cell-based; settings: read-out: Activity
[9] = Cytotoxicity against human MCF-10A cells assessed as cell viability at 20 uM incubated for 72 hrs by MTT assay; type: cell-based; settings: read-out: Activity
[10] = Cytotoxicity against human MCF-10A cells assessed as cell viability at 30 uM incubated for 72 hrs by MTT assay; type: cell-based; settings: read-out: Activity
MDA-MB-231 [11] = assay: Cytotoxicity against human MDA-MB-231 cells assessed as reduction in cell viability at 25 uM incubated for 24 hrs by LDH assay relative to control; type: functional
Method in brief: (§5)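 MDA-MB-231 cells seeded at 3×10⁴/well and allowed to attach, then treated in triplicate in 5% serum medium for 24 h at 37 °C. Triton X-100 gave maximum release, and […]. Supernatant was reacted with NAD⁺, lactate, INT and diaphorase for 30 min at room temperature, then read at A490. % cytotoxicity was computed relative to spontaneous and maximum release.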

MDA-MB-231 [12] = assay: Cytotoxicity against human MDA-MB-231 cells assessed as reduction in cell viability at 50 uM incubated for 24 hrs by LDH assay relative to control; type: functional; method in brief: as §5
[13] = biological target: T1, Hepatocyte growth factor receptor; assay: Inhibition of recombinant human His-tagged c-MET expressed in baculovirus expression system assessed as reduction in c-MET phosphorylation using Tyr6 as substrate incubated for 1 hr by Z'-lyte assay; method in brief: as §3
[14] = biological target: Hepatocyte growth factor receptor (Homo sapiens, UniProt P08581, M1250T); assay: Inhibition of recombinant human His-tagged c-MET M1250T mutant expressed in baculovirus expression system assessed as reduction in c-MET phosphorylation using Tyr6 as substrate incubated for 1 hr by Z'-lyte assay
Hepatocyte growth factor receptor (Homo sapiens, UniProt P08581, M1250T), sequence (P08581 whole entry M1250T): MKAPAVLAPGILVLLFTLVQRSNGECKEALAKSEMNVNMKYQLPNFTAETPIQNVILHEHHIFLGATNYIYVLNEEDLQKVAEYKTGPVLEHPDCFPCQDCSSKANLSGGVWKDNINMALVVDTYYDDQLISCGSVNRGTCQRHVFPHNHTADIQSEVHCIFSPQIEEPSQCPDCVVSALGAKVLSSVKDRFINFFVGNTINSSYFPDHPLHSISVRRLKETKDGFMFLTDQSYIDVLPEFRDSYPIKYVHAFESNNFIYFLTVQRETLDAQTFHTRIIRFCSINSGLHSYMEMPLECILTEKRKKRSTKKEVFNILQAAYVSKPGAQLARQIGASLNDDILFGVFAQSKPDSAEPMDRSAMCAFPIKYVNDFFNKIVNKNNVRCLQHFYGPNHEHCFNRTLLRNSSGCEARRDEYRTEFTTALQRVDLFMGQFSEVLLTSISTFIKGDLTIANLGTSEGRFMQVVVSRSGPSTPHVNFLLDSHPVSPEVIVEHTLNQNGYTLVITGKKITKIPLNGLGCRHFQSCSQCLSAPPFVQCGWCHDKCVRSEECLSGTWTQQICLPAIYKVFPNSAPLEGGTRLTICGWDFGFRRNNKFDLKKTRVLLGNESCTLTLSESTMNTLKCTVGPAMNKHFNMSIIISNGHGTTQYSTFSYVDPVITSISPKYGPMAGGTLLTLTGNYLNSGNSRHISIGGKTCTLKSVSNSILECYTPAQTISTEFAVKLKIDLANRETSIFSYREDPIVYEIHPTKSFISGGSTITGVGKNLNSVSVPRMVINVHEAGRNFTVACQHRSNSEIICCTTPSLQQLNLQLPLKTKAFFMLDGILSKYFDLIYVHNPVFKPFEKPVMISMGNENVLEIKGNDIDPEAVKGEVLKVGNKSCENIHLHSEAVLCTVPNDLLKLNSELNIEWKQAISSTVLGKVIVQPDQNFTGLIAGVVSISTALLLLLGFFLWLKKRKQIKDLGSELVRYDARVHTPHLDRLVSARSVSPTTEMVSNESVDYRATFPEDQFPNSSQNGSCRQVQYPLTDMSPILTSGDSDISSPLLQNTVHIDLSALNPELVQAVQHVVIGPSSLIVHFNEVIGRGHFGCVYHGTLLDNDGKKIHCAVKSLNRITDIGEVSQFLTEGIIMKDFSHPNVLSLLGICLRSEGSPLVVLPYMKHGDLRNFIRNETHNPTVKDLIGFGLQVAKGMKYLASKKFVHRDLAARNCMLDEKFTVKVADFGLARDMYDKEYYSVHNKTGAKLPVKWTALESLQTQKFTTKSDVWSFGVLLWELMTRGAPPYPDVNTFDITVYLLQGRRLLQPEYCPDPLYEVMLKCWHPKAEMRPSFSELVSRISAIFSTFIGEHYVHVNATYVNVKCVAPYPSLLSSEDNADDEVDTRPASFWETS

MDA-MB-231 [15] = assay: Antiinvasive activity against human MDA-MB-231 cells assessed as reduction in HGF-induced cell invasion incubated for 24 hrs by fluorescence based assay; type: functional; method in brief: as §4
MDA-MB-231 [16] = assay: Reduction of c-MET expression level in human MDA-MB-231 cells at 15 to 30 uM incubated for 48 hrs by Western blot analysis; type: functional, cell-based; settings: dose 15-30 µM
Method in brief: (§6)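 MDA-MB-231 cells seeded at 1×10⁶ per 100 mm dish and left overnight. Cells were treated with compound or DMSO in serum-free medium containing HGF 50 ng/mL for 48 h. RIPA lysates (30 μg protein) were run on SDS-PAGE and transferred to PVDF. Membranes were blocked in 5% BSA/TBST and probed overnight at 4 °C with primary antibodies, then HRP secondary; chemiluminescent detection.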

[17] = biological target: T1, Hepatocyte growth factor receptor; assay: Inhibition of c-MET in human MDA-MB-231 cells assessed as reduction in c-MET phosphorylation level at 15 to 30 uM incubated for 48 hrs by Western blot analysis; type: cell-based; settings: dose 15-30 µM; method in brief: as §6
MDA-MB-231 [18] = assay: Antitumor activity against GFP-tagged human MDA-MB-231 cells xenografted in athymic nude-Foxn1nu/Fox1+ mouse assessed as the reduction in tumor growth at 10 mg/kg, ip dosed 3 times per week for 3 weeks treatment started 14 days of post inoculation; type: functional; settings: MDA-MB-231, ip, 504 h, read-out: TGI
Method in brief: (§7)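 Female athymic nude mice, 4–5 weeks old, received 1×10⁶ MDA-MB-231/GFP cells into the second mammary fat pad (orthotopic), n = 5/group. Dosing was 10 mg/kg i.p. 3×/week or DMSO/saline vehicle, starting on day 14 after inoculation. Tumor volume was taken as L/2 × W², with body weight and clinical signs monitored. Mice were killed on day 33 and tumors excised and weighed.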

[19] = Toxicity in athymic nude-Foxn1nu/Fox1+ mouse assessed as effect on body weight at 10 mg/kg, ip dosed 3 times per week for 3 weeks treatment started 14 days of post inoculation; type: organism-based; settings: in vivo, 504 h; method in brief: as §7
MDA-MB-231 [20] = assay: Antiinvasive activity against human MDA-MB-231 cells assessed as reduction in HGF-mediate cell invasion at 4 uM incubated for 24 hrs by fluorescence based assay relative to control; type: functional; design: scale not given: the % may be the effect or the level left; method in brief: as §4
MDA-MB-231 [21] = assay: Antiinvasive activity against human MDA-MB-231 cells assessed as reduction in HGF-mediate cell invasion at 8 uM incubated for 24 hrs by fluorescence based assay relative to control; type: functional; design: scale not given: the % may be the effect or the level left; method in brief: as §4
MDA-MB-231 [22] = assay: cells; settings: Homo sapiens, MDA-MB-231, 24 h
Bel-7402 = assay: Cytotoxicity against human Bel-7402 cells assessed as reduction in cell viability incubated for 72 hrs by MTT assay; type: functional, cell-based; settings: Bel-7402, 72 h
MOLT-4 = assay: Cytotoxicity against human MOLT-4 cells assessed as reduction in cell viability incubated for 72 hrs by MTT assay; type: functional, cell-based; settings: MOLT-4, 72 h

Row | Compound | pIC50 (MCF7) | pIC50 [1] | pIC50 (BT-474) | pIC50 (SK-BR-3) | pIC50 (MDA-MB-231 [2]) | pIC50 (MDA-MB-468) | inhibition [3] | inhibition [4] | Activity (MDA-MB-231 [5]) | Activity (MDA-MB-231 [6]) | pIC50 (A549) | pIC50 (HL-60) | viability at 72 h, 20 µM [9] | other results
1 | O=C1N[C@@H](Cc2c[nH]c3ccccc23)C(=O)N/C1=C/c1cnc[nH]1 | 4.40 | 4.62 | 4.40 | 4.40 | 4.50 | 4.40 | 0% | 10.2% | 46.1% | 83% | – | – | – | –
2 | C=CC(C)(C)[C@@]12C=C(O)C(=O)N3/C(=C/c4cnc[nH]4)C(=O)N[C@]31N(OC)c1ccccc12 | 5.72 | 5.49 | 5.57 | 5.55 | 5.17 | 5.05 | 56.3% | 88% | – | – | 4.70 | 5.13 | 74.4% | pIC50 (T47D): < 4.40; viability at 72 h, 5 µM [7]: 100%; viability at 72 h, 10 µM [8]: 98.8%; viability at 72 h, 30 µM [10]: 48.9%; inhibition at 25 µM (MDA-MB-231 [11]): 2.5%; inhibition at 50 µM (MDA-MB-231 [12]): 9.4%; pIC50 [13]: 5.38; inhibition [13]: Dose-dependent effect; pIC50 [14]: 5.68; Activity (MDA-MB-231 [15]): Dose-dependent effect; inhibition (MDA-MB-231 [16]): inactive; inhibition [17]: Active; inhibition in vivo at 10 mg/kg (MDA-MB-231 [18]): 65%; Activity [19]: Non-Toxic; Activity (MDA-MB-231 [20]): 30.7%; Activity (MDA-MB-231 [21]): 57.5%; pIC50 (MDA-MB-231 [22]): 5.74
3 | C=CC(C)(C)[C@@]12C=C(O)C(=O)N3/C(=C/c4cn([C@H]5C[C@@]6(O)O[C@@H]7C[C@@]6(C)[C@]6(C[C@]8(C)CCC(C)(C)[C@@H]8[C@@H]76)[C@@H]5C)cn4)C(=O)N[C@]31N(OC)c1ccccc12 | – | – | – | – | – | – | – | – | – | – | 5.74 | 5.74 | – | pIC50 (Bel-7402): 5.74; pIC50 (MOLT-4): 5.74
4 | C=CC(C)(C)[C@@]12C[C@H]3C(=O)N/C(=C/c4c[nH]cn4)C(=O)N3[C@@H]1Nc1ccccc12 [ROQUEFORTINE C] | 4.66 | 4.61 | 4.53 | 4.63 | 4.63 | 4.54 | 39.7% | 59.7% | 47.6% | 79.3% | – | – | 98.4% | –
